Assay results: ChEMBL document CHEMBL1121430, “Bicyclic and tricyclic ergoline partial structures. Rigid 3-(2-aminoethyl)pyrroles and 3- and 4-(2-aminoethyl)pyrazoles as dopamine agonists” (1980)

Experiments:
Type in all cases: functional
Rattus norvegicus [1] = assay: Dopaminergic activity causing prolactin inhibition in reserpinized rat after i.p. administration at dosage of 0.0005 mg/kg; settings: ip, route intraperitoneal
Summary of the method: (§1)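 Serum prolactin measured in reserpinized male rats given drug intraperitoneally; control group serum level alongside treated level; percent inhibition derived from control versus treated means; mean ± standard error for 10 rats per group; significance level (p) reported versus control.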

Rattus norvegicus [2] = assay: Control Serum prolactin level in reserpinized rat after i.p. administration at dosage of 0.0005 mg/kg; settings: route intraperitoneal; summary of the method: as §1
Rattus norvegicus [3] = assay: Percentage of lesioned rats exhibiting contralateral turning after ip dosage of 0.1 mg/kg; settings: route intraperitoneal
Summary of the method: (§2)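 Rats with unilateral 6-hydroxydopamine nigrostriatal lesions dosed intraperitoneally; contralateral rotation scored as percentage of rats turning and average turns counted over first 15 min after turning began; 6-10 rats per group.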

Rattus norvegicus [4] = assay: Tested for lowering of serum prolactin level in reserpinized rat after i.p. administration at dosage of 0.005 mg/kg; settings: route intraperitoneal; summary of the method: as §1
Rattus norvegicus [5] = assay: Percentage of lesioned rats exhibiting contralateral turning after ip dosage of 0.05 mg/kg; settings: route intraperitoneal; summary of the method: as §2
Rattus norvegicus [6] = assay: Average turns of rat / 1st 15 min at intraperitoneal dosage of 1.0 mg/kg
Rattus norvegicus [7] = assay: (§3) Dopaminergic activity causing prolactin inhibition in reserpinized rat after i.p. administration at dosage of 0.005 mg/kg; settings: ip, route intraperitoneal
Summary of the method: (§4)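 Male rats pretreated with reserpine; drug given i.p. and serum prolactin measured (ng/mL) in controls and treated groups; % inhibition relative to control; mean ± SE for 10 rats per group; significance level p reported. Method of Clemens et al.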

Rattus norvegicus [8] = species on record: Rattus norvegicus; assay: animal or person; settings: ip, route intraperitoneal
Rattus norvegicus [9] = assay: Control Serum prolactin level in reserpinized rat after i.p. administration at dosage of 0.005 mg/kg; settings: route intraperitoneal; summary of the method: as §1
Rattus norvegicus [10] = assay: Tested for average turns of rat / 1st 15 min at intraperitoneal dosage of 0.05 mg/kg; summary of the method: as §2
Rattus norvegicus [11] = assay: Percentage of lesioned rats exhibiting contralateral turning after ip dosage of 1.0 mg/kg; settings: route intraperitoneal; summary of the method: as §2
Rattus norvegicus [12] = assay: (§5) Tested for average turns of rat / 1st 15 min at intraperitoneal dosage of 0.1 mg/kg; summary of the method: as §2
Rattus norvegicus [13] = assay: Tested for lowering of serum prolactin level in reserpinized rat after i.p. administration at dosage of 0.0005 mg/kg; settings: route intraperitoneal; summary of the method: as §1
Rattus norvegicus [14] = assay: Control Serum prolactin level in reserpinized rat after i.p. administration at dosage of 0.5 mg/kg; settings: route intraperitoneal
Rattus norvegicus [15] = assay: Dopaminergic activity causing prolactin inhibition in reserpinized rat after i.p. administration at dosage of 0.5 mg/kg; settings: ip, route intraperitoneal
Rattus norvegicus [16] = assay: Percentage of lesioned rats exhibiting contralateral turning after intraperitoneal dosage of 1.0 mg/kg
Summary of the method: (§6)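 Rats with unilateral 6-hydroxydopamine nigrostriatal lesions dosed i.p.; contralateral rotation scored as % of rats turning and average turns during first 15 min after turning began; 6-10 rats per group. Method of Ungerstedt and Arbuthnot.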

Rattus norvegicus [17] = assay: (§7) Dopaminergic activity causing prolactin inhibition in reserpinized rat after i.p. administration at dosage of 5.0 mg/kg; settings: ip, route intraperitoneal
Rattus norvegicus [18] = assay: Tested for lowering of serum prolactin level in reserpinized rat after i.p. administration at dosage of 0.5 mg/kg; settings: route intraperitoneal
Rattus norvegicus [19] = assay: (§8) Control Serum prolactin level in reserpinized rat after i.p. administration at dosage of 0.05 mg/kg; settings: route intraperitoneal
Rattus norvegicus [20] = assay: as §5; summary of the method: as §6; remark: listed apart in the source
Rattus norvegicus [21] = assay: Percentage of lesioned rats exhibiting contralateral turning after intraperitoneal dosage of 0.1 mg/kg; summary of the method: as §6
Rattus norvegicus [22] = assay: (§9) Tested for lowering of serum prolactin level in reserpinized rat after i.p. administration at dosage of 0.05 mg/kg; settings: route intraperitoneal
Rattus norvegicus [23] = assay: Control Serum prolactin level in reserpinized rat after i.p. administration at dosage of 5 mg/kg; settings: route intraperitoneal
Summary of the method: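 Reserpinized male rats, intraperitoneal dosing; serum prolactin of vehicle control group reported in ng/mL as mean ± standard error, 10 rats per group, for comparison with treated group.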

Rattus norvegicus [24] = assay: as §7; settings: ip, route intraperitoneal; summary of the method: as §1; remark: listed apart in the source
Rattus norvegicus [25] = assay: Tested for average turns of rat / 1st 15 min at intraperitoneal dosage of 0.02 mg/kg; summary of the method: as §2
Rattus norvegicus [26] = assay: Percentage of lesioned rats exhibiting contralateral turning after ip dosage of 0.02 mg/kg; settings: route intraperitoneal; summary of the method: as §2
Rattus norvegicus [27] = assay: tested for average turns of rat / 1st 15 min at intraperitoneal dosage of 0.1 mg/kg; summary of the method: as §2
Rattus norvegicus [28] = assay: as §3; settings: ip, route intraperitoneal; summary of the method: as §1; remark: listed apart in the source
Rattus norvegicus [29] = assay: as §9; settings: route intraperitoneal; summary of the method: as §1; remark: listed apart in the source
Rattus norvegicus [30] = assay: Dopaminergic activity causing prolactin inhibition in reserpinized rat after i.p. administration at dosage of 0.05 mg/kg; settings: ip, route intraperitoneal; summary of the method: as §4
Rattus norvegicus [31] = assay: as §8; settings: route intraperitoneal; summary of the method: as §4; remark: listed apart in the source

Structure (SMILES) | Exhibiting turning (Rattus norvegicus [3]) | Average turns (Rattus norvegicus [6]) | inhibition in vivo at 0.05 mg/kg (Rattus norvegicus [8]) | Exhibiting turning (Rattus norvegicus [11]) | Concentration (Rattus norvegicus [14]) | inhibition in vivo at 0.5 mg/kg (Rattus norvegicus [15]) | Exhibiting turning (Rattus norvegicus [16]) | inhibition in vivo at 5 mg/kg (Rattus norvegicus [17]) | Serum level (Rattus norvegicus [18]) | further results
CCCN1CC(CSC)C[C@@H]2Cc3n[nH]cc3CC21.Cl.Cl (some centres not stated) | 50% | 81 | 89% | 100% |  |  |  |  |  | inhibition in vivo at 0.0005 mg/kg (Rattus norvegicus [1]): 30%; Inhibition (Rattus norvegicus [2]): 44.9 ng/mL; Inhibition (Rattus norvegicus [4]): 19.3 ng/mL; Exhibiting turning (Rattus norvegicus [5]): 67%; inhibition in vivo at 0.005 mg/kg (Rattus norvegicus [7]): 57%; Inhibition (Rattus norvegicus [9]): 44.9 ng/mL; Average turns (Rattus norvegicus [10]): 80; Average turns (Rattus norvegicus [12]): 65; Inhibition (Rattus norvegicus [13]): 31.5 ng/mL
CN1CCC[C@@H]2Cc3c[nH]cc3CC21.O=C(O)/C=C\C(=O)O (some centres not stated) |  | 19 |  |  | 37.7 ng/mL | 18% | 33% | 90% | 30.9 ng/mL | 
CCCN(CCC)C1CCc2c[nH]cc2C1.O=C(O)/C=C\C(=O)O (configuration not stated) |  | 52 | 20% |  | 59.8 ng/mL | 40% | 40% | 93% | 36.1 ng/mL | Inhibition (Rattus norvegicus [19]): 59.8 ng/mL; Average turns (Rattus norvegicus [20]): 0; Exhibiting turning (Rattus norvegicus [21]): 0%; Inhibition (Rattus norvegicus [22]): 47.6 ng/mL
O=C(O)/C=C\C(=O)O.c1[nH]cc2c1CC1NCCC[C@@H]1C2 (some centres not stated) |  | 0 |  | 0% |  |  |  |  |  | Inhibition (Rattus norvegicus [23]): 43.4 ng/mL; inhibition in vivo at 5 mg/kg (Rattus norvegicus [24]): 26%
CCCN1CC(CSC)C[C@@H]2c3cccc4[nH]cc(c34)CC21.COS(=O)(=O)O (some centres not stated) | 83% | 93 | 95% | 100% |  |  |  |  |  | inhibition in vivo at 0.0005 mg/kg (Rattus norvegicus [1]): 59%; Inhibition (Rattus norvegicus [2]): 37.7 ng/mL; Inhibition (Rattus norvegicus [4]): 3.5 ng/mL; Average turns (Rattus norvegicus [25]): 0; Exhibiting turning (Rattus norvegicus [5]): 100%; Exhibiting turning (Rattus norvegicus [26]): 0%; Average turns (Rattus norvegicus [27]): 81; Inhibition (Rattus norvegicus [9]): 37.7 ng/mL; Average turns (Rattus norvegicus [10]): 60; inhibition in vivo at 0.005 mg/kg (Rattus norvegicus [28]): 91%; Inhibition (Rattus norvegicus [13]): 15.5 ng/mL
NC1CCc2c[nH]cc2C1 (configuration not stated) |  | 0 |  |  |  |  | 0% | 24% |  | 
Cl.Cl.NC1CCc2n[nH]cc2C1 (configuration not stated) |  | 0 |  |  |  |  | 0% | 14% |  | 
CCCN(CCC)C1CCc2n[nH]cc2C1.Cl.Cl (configuration not stated) | 0% | 90 |  | 60% | 31.2 ng/mL | 66% |  | 94% | 10.6 ng/mL | Treatment (Rattus norvegicus [29]): 30.8 ng/mL; inhibition in vivo at 0.05 mg/kg (Rattus norvegicus [30]): 1%; Average turns (Rattus norvegicus [12]): 0; Control (Rattus norvegicus [31]): 31.2 ng/mL
CN(C)C1CCc2n[nH]cc2C1.Cl.Cl (configuration not stated) |  | 0 | 32% |  |  |  | 0% | 69% |  | Inhibition (Rattus norvegicus [19]): 59.8 ng/mL; Inhibition (Rattus norvegicus [22]): 41 ng/mL
